Results published in ChEMBL document CHEMBL3120154, “2-[N-Alkyl(R-phenyl)-aminomethyl]-3-phenyl-7-trifluoromethylquinoxalines as anticancer agents inhibitors of folate enzymes” (Eur J Med Chem, 2014).
Active and inactive are the calls of the source. The calls are words filed in the database; no cut-off is given here.

Legend:
[1] = test system: SF-268; assay: Cytotoxicity against human SF268 cells assessed as cell growth at 10^-4 M after 48 hrs by alamar blue assay relative to untreated control; assay type: functional; conditions: SF-268, 48 h, read-out: Activity
Outline: (§1)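 Three-cell-line prescreen at NCI. Each line was seeded and pre-incubated, then given a single concentration (10^-4 or 10^-5 M) and incubated for 48 h. The end-point was alamar blue. The value is percent growth of treated cells versus untreated control cells, with negative numbers indicating cell kill.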

[2] = target: T1, Dihydrofolate reductase (Homo sapiens, UniProt P00374); assay: Competitive inhibition of human dihydrofolate reductase by spectrophotometry
T1 sequence (P00374 whole entry): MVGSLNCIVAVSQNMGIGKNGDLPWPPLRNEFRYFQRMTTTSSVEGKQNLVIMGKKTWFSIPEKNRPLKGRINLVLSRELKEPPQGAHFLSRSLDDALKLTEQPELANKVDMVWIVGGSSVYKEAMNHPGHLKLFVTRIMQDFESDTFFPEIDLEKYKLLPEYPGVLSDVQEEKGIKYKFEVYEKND

[3] = test system: NCI-H460; assay: Cytotoxicity against human NCI-H460 cells assessed as cell growth at 10^-4 M after 48 hrs by alamar blue assay relative to untreated control; assay type: functional; conditions: NCI-H460, 48 h, read-out: Activity
Outline: (§2)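 Three-cell-line prescreen. Each line was inoculated and preincubated on a microtiter plate, then the agent was added at a single concentration (10^-4 or 10^-5 M) and incubated 48 h. Endpoint was measured with alamar blue, and growth is reported as a percentage of untreated control cells.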

[4] = test system: MCF7; assay: Cytotoxicity against human MCF7 cells assessed as cell growth at 10^-4 M after 48 hrs by alamar blue assay relative to untreated control; assay type: functional; conditions: MCF7, 48 h, read-out: Activity; outline: as §2
[5] = test system: NCI-H460; assay: Cytotoxicity against human NCI-H460 cells assessed as cell growth at 10^-5 M after 48 hrs by alamar blue assay relative to untreated control; assay type: functional; conditions: NCI-H460, 48 h, read-out: Activity; outline: as §2
[6] = test system: SF-268; assay: Cytotoxicity against human SF268 cells assessed as cell growth at 10^-5 M after 48 hrs by alamar blue assay relative to untreated control; assay type: functional; conditions: SF-268, 48 h, read-out: Activity; outline: as §1
[7] = test system: MCF7; assay: Cytotoxicity against human MCF7 cells assessed as cell growth at 10^-5 M after 48 hrs by alamar blue assay relative to untreated control; assay type: functional; conditions: MCF7, 48 h, read-out: Activity; outline: as §2
[8] = target: Thymidylate synthase (Homo sapiens, UniProt P04818); assay: Competitive inhibition of human thymidylate synthase by spectrophotometry
[9] = target: Dihydrofolate reductase (Homo sapiens) (UniProt P00374); assay: Competitive inhibition of human dihydrofolate reductase at 10 uM by spectrophotometry

Structure (SMILES) | Ki [2] | Ki [8] | inhibition [9] | growth at 100 µM [1] | growth at 100 µM [3] | growth at 100 µM [4] | growth at 10 µM [5] | growth at 10 µM [6] | growth at 10 µM [7]
CCN(Cc1nc2cc(C(F)(F)F)ccc2nc1-c1ccccc1)c1ccc(OC(F)(F)F)cc1 | 5 µM |  |  | 85% | 83% | 61% |  |  | 
CCOC(=O)CC[C@H](NC(=O)c1ccc(N(CC)Cc2nc3cc(C(F)(F)F)ccc3nc2-c2ccccc2)cc1)C(=O)OCC | 4 µM |  |  |  |  |  |  |  | 
C#CCN(Cc1nc2cc(C(F)(F)F)ccc2nc1-c1ccccc1)c1ccccc1Cl | 2 µM |  |  | 87% | 101% | 102% |  |  | 
CN(Cc1nc2cc(C(F)(F)F)ccc2nc1-c1ccccc1)c1ccc(F)cc1 | 5 µM |  |  | 125% | 119% | 180% |  |  | 
CCN(Cc1nc2cc(C(F)(F)F)ccc2nc1-c1ccccc1)c1ccc(C)cc1 | 4 µM |  |  |  |  |  |  |  | 
CCOC(=O)CC[C@H](NC(=O)c1ccc(N(C)Cc2nc3cc(C(F)(F)F)ccc3nc2-c2ccccc2)cc1)C(=O)OCC | 0.2 µM |  |  |  |  |  |  |  | 
CN(Cc1nc2cc(C(F)(F)F)ccc2nc1-c1ccccc1)c1ccc(Cl)cc1 | 5 µM |  |  |  |  |  | 118% | 108% | 109%
CCN(Cc1nc2cc(C(F)(F)F)ccc2nc1-c1ccccc1)c1ccc(OC)cc1 | 7 µM |  |  | 89% | 63% | 54% |  |  | 
CCOC(=O)Cc1ccc(N(C)Cc2nc3cc(C(F)(F)F)ccc3nc2-c2ccccc2)cc1 |  |  | inactive | 107% | 125% | 105% |  |  | 
CCOC(=O)Cc1ccc(N(CC)Cc2nc3cc(C(F)(F)F)ccc3nc2-c2ccccc2)cc1 | 3 µM |  |  |  |  |  |  |  | 
Cc1ccc(N(C)Cc2nc3cc(C(F)(F)F)ccc3nc2-c2ccccc2)cc1 | 11 µM |  |  |  |  |  | 116% | 121% | 115%
C#CCN(Cc1nc2cc(C(F)(F)F)ccc2nc1-c1ccccc1)c1ccc(OC)c(OC)c1 | 3 µM |  |  | 109% | 80% | 119% |  |  | 
COc1ccc(N(C)Cc2nc3cc(C(F)(F)F)ccc3nc2-c2ccccc2)cc1 | 3 µM |  |  | 107% | 125% | 105% |  |  | 
CCN(Cc1nc2cc(C(F)(F)F)ccc2nc1-c1ccccc1)c1ccc(Cl)cc1 | 3 µM |  |  | 81% | 68% | 46% |  |  | 
C#CCN(Cc1nc2cc(C(F)(F)F)ccc2nc1-c1ccccc1)c1ccc(CC(=O)OCC)cc1 | 3 µM |  |  | 111% | 115% | 106% |  |  | 
C#CCN(Cc1nc2cc(C(F)(F)F)ccc2nc1-c1ccccc1)c1ccc(C(F)(F)F)cc1F |  |  |  | 110% | 61% | 87% |  |  | 

The remaining compounds from weak to strong by Ki [2], led by results:

Ki [2] | Ki [8] | inhibition [9] | Structure (SMILES) | growth at 100 µM [1] | growth at 100 µM [3] | growth at 100 µM [4] | growth at 10 µM [5] | growth at 10 µM [6] | growth at 10 µM [7]
8 µM |  |  | COc1ccc(N(C)Cc2nc3cc(C(F)(F)F)ccc3nc2-c2ccccc2)cc1OC | 103% | 88% | 54% |  |  | 
6 µM |  |  | CCN(Cc1nc2cc(C(F)(F)F)ccc2nc1-c1ccccc1)c1cc(OC)c(OC)c(OC)c1 |  |  |  |  |  | 
5 µM |  |  | COc1cc(N(C)Cc2nc3cc(C(F)(F)F)ccc3nc2-c2ccccc2)cc(OC)c1OC | 97% | 77% | 61% |  |  | 
5 µM |  |  | CCN(Cc1nc2cc(C(F)(F)F)ccc2nc1-c1ccccc1)c1ccc(F)c(F)c1 |  |  |  | 81% | 94% | 73%
4 µM | 5 µM |  | C#CCN(Cc1nc2cc(C(F)(F)F)ccc2nc1-c1ccccc1)c1cc(OC)c(OC)c(OC)c1 | 102% | 104% | 64% |  |  | 
4 µM |  |  | C#CCN(Cc1nc2cc(C(F)(F)F)ccc2nc1-c1ccccc1)c1ccc(Cl)cc1 | 84% | 85% | 67% |  |  | 
4 µM | 0.27 µM |  | CN(Cc1nc2cc(C(F)(F)F)ccc2nc1-c1ccccc1)c1ccc(F)c(F)c1 |  |  |  | 88% | 97% | 114%
3 µM |  |  | CCN(Cc1nc2cc(C(F)(F)F)ccc2nc1-c1ccccc1)c1ccc(F)cc1 |  |  |  | 92% | 102% | 103%
3 µM |  |  | C#CCN(Cc1nc2cc(C(F)(F)F)ccc2nc1-c1ccccc1)c1ccc(OC)cc1 | 103% | 98% | 82% |  |  | 
3 µM |  |  | CN(Cc1nc2cc(C(F)(F)F)ccc2nc1-c1ccccc1)c1ccc(OC(F)(F)F)cc1 |  |  |  |  |  | 
